For assay [1], the system named is M14. In words: Cytotoxicity against human M14 cells assessed as cell viability at 100 uM after 4 hrs using bis-AAF-R110 as substrate by ApoTox-Glo triplex assay. The assay is classed as functional, cell-based. In a few lines:
(§1)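 M14 cells, 1250 per well, in serum-free DMEM, settled 4 h, then given 1:3 serial dilutions. Ionomycin, terfenadine and panobinostat were the controls. Incubated 4, 24, 48 or 72 h at 37 °C. A reagent containing 400 µM GF-AFC (live-cell protease, ex 400/em 505 nm) and 400 µM bis-AAF-R110 (dead-cell protease, ex 485/em 520 nm) was applied for 30 min at 37 °C. Caspase-Glo 3/7 (DEVD) luminescence was then read after 30 min at room temperature.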

Assay [2] deals with M14. In words: Induction of apoptosis human M14 cells assessed as caspase activity after 24 to 48 hrs using DEVD peptide as substrate by ApoTox-Glo triplex assay. The assay is classed as functional, cell-based. Summed up: as §1
The test system of assay [3] is M14. Kind of assay: Induction of apoptosis human M14 cells assessed as caspase activity at 100 uM after 4 hrs using DEVD peptide as substrate by ApoTox-Glo triplex assay. The assay is classed as functional, cell-based. In a few lines: as §1
The test system of assay [4] is M14. In words: Cytotoxicity against human M14 cells assessed as cell viability after 24 hrs using GF-AFC as substrate by ApoTox-Glo triplex assay. The assay is classed as functional, cell-based. In a few lines: as §1
Assay [5] has as its system M14. Kind of assay: Cytotoxicity against human M14 cells assessed as cell viability at 100 uM after 4 hrs using GF-AFC as substrate by ApoTox-Glo triplex assay. The class given is functional, cell-based. Summed up:
as §1

Assay [6] deals with M14. In words: Cytotoxicity against human M14 cells after 72 hrs by CellTiter-Glo luminescence assay. The assay is classed as functional, cell-based. The conditions noted are these: for IC50: M14, 72 h. In a few lines:
(§2)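 1250 cells per well in serum-free medium (F12 for CHO-K1 and A549, DMEM for M14). Compounds given as 10-point 1:3 serial dilutions from a 300 µM stock, plus a gefitinib control. Incubated 72 h at 37 °C, 5% CO2. CellTiter-Glo added for 15 min at room temperature, then luminescence read. Viability normalized to media-only wells (0%) and 1% DMSO wells (100%). Run in triplicate.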

Assay [7] concerns A549. Kind of assay: Cytotoxicity against human A549 cells after 72 hrs by CellTiter-Glo luminescence assay. The class given is functional, cell-based. To be noted: A549, 72 h. Summed up:
as §2

The test system of assay [8] is A549. Kind of assay: Selectivity ratio of IC50 for human M14 cells over IC50 for human A549 cells. The assay is classed as functional. Summed up:
(§3)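 Ratio of 72 h CellTiter-Glo IC50 values between the stated cell lines. Each IC50 comes from a 10-point 1:3 dose–response series and is the mean of three experiments ± standard deviation.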

The nature of assay [9]: Cytotoxicity against CHOK1 cells after 72 hrs by CellTiter-Glo luminescence assay. The class given is cell-based. The conditions noted are these: Cricetulus griseus, CHO-K1, 72 h. In a few lines: as §2
The subject of a further assay is CHO-K1. In words: Selectivity ratio of IC50 for human M14 cells over IC50 for CHOK1 cells. The class given is functional. In a few lines:
as §3

Assay [10] deals with SK-MEL-28. In words: Cytotoxicity against human SK-MEL-28 cells expressing B-raf V600E mutant after 48 hrs by hexosaminidase assay. The class given is functional, cell-based. Summed up:
(§4)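 SK-MEL-28 or B16/F10 cells plated in 96-well plates, grown overnight, then treated with 0–50 µM compound for 48 h. Cells washed with PBS, given hexosaminidase substrate for 30 min at 37 °C, then developer. Absorbance read at 405 nm. Percent viability = treated/control absorbance × 100.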

Assay [11] has as its system M14. In words: Cytotoxicity against human M14 cells assessed as cell viability after 48 hrs using GF-AFC as substrate by ApoTox-Glo triplex assay. The assay is classed as functional, cell-based. In a few lines: as §1
The test system of assay [12] is M14. In words: Induction of apoptosis human M14 cells assessed as caspase activity at 100 uM after 48 hrs using DEVD peptide as substrate by ApoTox-Glo triplex assay relative to control. The class given is functional. In a few lines: (§5)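 M14 #5 cells, 1250 per well in serum-free DMEM, pre-incubated 4 h at 37 °C, 5% CO2. Compounds added as 1:3 serial dilutions; incubated 4, 24, 48 and 72 h. Per time point, a reagent containing 400 µM GF-AFC (live-cell protease) and 400 µM bis-AAF-R110 (dead-cell protease) was added for 30 min at 37 °C, then fluorescence was read. Caspase-Glo 3/7 was added next, 30 min at room temperature, then luminescence.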

The subject of assay [13] is M14. Kind of assay: Cytotoxicity against human M14 cells assessed as cell viability at 100 uM after 4 hrs by CellTiter-Glo luminescence assay. The class given is functional, cell-based. Summed up: (§6)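 M14 cells, 1250 per well, in serum-free DMEM. Compounds given in 10-point 1:3 dilution series starting at 100 µM; controls were gefitinib, doxorubicin and ionomycin. Incubated at 37 °C, 5% CO2. CellTiter-Glo luminescence read at 4, 24, 48 and 72 h. Viability normalized to media-only wells and 1% DMSO-treated wells.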

In assay [14] the target is Histone deacetylase 2 (Homo sapiens) (UniProt Q92769). In words: Inhibition of HDAC2 (unknown origin) up to 100 uM.
Sequence of Histone deacetylase 2 (Homo sapiens) (Q92769 whole entry): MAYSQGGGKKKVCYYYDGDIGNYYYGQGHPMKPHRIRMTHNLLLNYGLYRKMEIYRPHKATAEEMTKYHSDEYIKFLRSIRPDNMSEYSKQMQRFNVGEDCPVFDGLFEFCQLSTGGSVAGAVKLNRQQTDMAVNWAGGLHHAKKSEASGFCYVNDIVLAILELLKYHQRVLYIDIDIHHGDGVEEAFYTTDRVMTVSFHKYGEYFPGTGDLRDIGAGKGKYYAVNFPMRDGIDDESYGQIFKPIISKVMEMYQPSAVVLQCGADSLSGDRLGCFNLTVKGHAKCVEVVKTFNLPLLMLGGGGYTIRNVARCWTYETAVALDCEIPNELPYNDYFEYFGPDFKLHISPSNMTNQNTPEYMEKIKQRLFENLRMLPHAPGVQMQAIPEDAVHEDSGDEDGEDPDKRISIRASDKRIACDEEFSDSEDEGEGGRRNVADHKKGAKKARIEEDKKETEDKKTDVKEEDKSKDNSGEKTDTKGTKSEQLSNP
The subject of assay [15] is M14. Kind of assay: Cytotoxicity against human M14 cells assessed as cell viability at 100 uM after 24 hrs by CellTiter-Glo luminescence assay. The class given is functional, cell-based. Summed up: as §6
In assay [16] the test system is M14. In words: Induction of apoptosis human M14 cells assessed as caspase activity at 100 uM after 24 hrs using DEVD peptide as substrate by ApoTox-Glo triplex assay relative to control. The class given is functional. In a few lines: as §5
Assay [17] concerns M14. In words: Cytotoxicity against human M14 cells assessed as cell viability at 100 uM after 48 hrs by CellTiter-Glo luminescence assay. The assay is classed as functional, cell-based. In a few lines:
as §6

Assay [18] in a line: Cytotoxicity against mouse B16F10 cells expressing p53 mutant at 10 uM after 48 hrs by hexosaminidase assay. The assay is classed as functional. To be noted: B16-F10, 48 h. In a few lines: as §4
The target of assay [19] is T1, Protein deacetylase HDAC6 (Homo sapiens) (UniProt Q9UBN7).
T1 sequence (whole entry): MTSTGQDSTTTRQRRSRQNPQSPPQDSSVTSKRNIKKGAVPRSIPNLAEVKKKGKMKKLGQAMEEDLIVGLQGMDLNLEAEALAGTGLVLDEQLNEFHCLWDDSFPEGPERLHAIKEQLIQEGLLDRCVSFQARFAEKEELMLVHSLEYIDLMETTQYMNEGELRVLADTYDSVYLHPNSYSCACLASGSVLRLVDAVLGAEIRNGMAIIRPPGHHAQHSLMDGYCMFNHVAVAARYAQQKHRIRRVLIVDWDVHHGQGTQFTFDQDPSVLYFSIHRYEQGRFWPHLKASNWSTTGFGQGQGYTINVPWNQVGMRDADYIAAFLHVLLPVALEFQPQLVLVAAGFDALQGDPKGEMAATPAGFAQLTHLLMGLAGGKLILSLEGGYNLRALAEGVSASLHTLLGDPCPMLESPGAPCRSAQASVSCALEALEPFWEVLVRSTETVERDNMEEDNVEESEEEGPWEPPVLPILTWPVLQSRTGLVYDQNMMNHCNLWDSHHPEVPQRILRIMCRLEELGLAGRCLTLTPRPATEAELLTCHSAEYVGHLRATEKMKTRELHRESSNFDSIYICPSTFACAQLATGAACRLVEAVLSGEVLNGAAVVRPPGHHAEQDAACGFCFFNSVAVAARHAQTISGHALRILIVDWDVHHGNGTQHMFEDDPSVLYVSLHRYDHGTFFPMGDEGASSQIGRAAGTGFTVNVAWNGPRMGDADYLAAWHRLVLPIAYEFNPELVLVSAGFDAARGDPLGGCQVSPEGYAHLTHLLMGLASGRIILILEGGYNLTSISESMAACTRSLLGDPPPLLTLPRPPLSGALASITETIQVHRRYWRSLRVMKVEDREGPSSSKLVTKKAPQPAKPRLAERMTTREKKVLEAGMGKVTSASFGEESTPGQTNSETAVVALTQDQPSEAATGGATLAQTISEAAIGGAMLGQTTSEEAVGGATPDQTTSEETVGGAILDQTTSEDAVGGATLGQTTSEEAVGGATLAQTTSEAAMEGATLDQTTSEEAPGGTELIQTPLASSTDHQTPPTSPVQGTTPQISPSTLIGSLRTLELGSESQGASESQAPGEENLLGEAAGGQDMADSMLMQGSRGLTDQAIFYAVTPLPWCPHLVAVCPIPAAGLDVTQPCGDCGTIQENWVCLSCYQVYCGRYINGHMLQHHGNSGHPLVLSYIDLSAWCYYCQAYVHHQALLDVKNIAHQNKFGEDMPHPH
In words: Inhibition of HDAC6 (unknown origin) up to 100 uM.

The test system of assay [20] is SK-MEL-28. In words: Cytotoxicity against human SK-MEL-28 cells expressing B-raf V600E mutant at 10 uM after 48 hrs by hexosaminidase assay. The class given is functional. To be noted: SK-MEL-28, 48 h. Summed up: as §4
The target of assay [21] is Histone deacetylase 1 (Homo sapiens) (UniProt Q13547). Kind of assay: Inhibition of HDAC1 (unknown origin) up to 100 uM.
Sequence of Histone deacetylase 1 (Homo sapiens) (Q13547 whole entry): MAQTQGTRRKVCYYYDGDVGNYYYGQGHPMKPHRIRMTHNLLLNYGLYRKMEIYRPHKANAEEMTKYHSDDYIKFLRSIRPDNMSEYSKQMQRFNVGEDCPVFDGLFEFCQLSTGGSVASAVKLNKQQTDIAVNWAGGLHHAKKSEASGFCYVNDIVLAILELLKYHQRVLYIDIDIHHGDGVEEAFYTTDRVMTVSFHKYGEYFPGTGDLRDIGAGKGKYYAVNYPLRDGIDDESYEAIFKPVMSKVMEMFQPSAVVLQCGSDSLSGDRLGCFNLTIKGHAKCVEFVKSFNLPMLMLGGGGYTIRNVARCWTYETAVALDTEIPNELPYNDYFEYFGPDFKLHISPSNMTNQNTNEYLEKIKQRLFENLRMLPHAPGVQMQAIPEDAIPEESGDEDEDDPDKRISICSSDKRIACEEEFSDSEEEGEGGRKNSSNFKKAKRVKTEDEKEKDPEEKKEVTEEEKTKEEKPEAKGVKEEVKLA
For assay [22], the system named is M14. Kind of assay: Induction of apoptosis human M14 cells assessed as caspase activity at 100 uM after 72 hrs using DEVD peptide as substrate by ApoTox-Glo triplex assay. The assay is classed as functional, cell-based. Summed up:
as §1

The test system of assay [23] is M14. In words: Cytotoxicity against human M14 cells assessed as cell viability after 48 hrs using bis-AAF-R110 as substrate by ApoTox-Glo triplex assay. The class given is functional, cell-based. Summed up:
as §1

Assay [24] is described as follows: (§7) Cytotoxicity against mouse B16F10 cells expressing p53 mutant after 48 hrs by hexosaminidase assay. The assay is classed as functional, cell-based. The conditions noted are these: B16-F10, 48 h. In a few lines: as §4
The next assay concerns B16-F10. Described as §7. The class given is functional, cell-based. In a few lines: as §4
Assay [25] has as its system M14. In words: Induction of apoptosis human M14 cells assessed as caspase activity at 100 uM after 4 to 72 hrs using DEVD peptide as substrate by ApoTox-Glo triplex assay. The assay is classed as functional, cell-based. Summed up: as §5
Assay [26] deals with M14. In words: Cytotoxicity against human M14 cells assessed as cell viability after 4 hrs using GF-AFC as substrate by ApoTox-Glo triplex assay. The class given is functional, cell-based. Summed up:
as §5

The source made the active and inactive calls. The rule behind the calls is not given here.

As to `Cc1[nH]c2ccccc2c1CCNCc1ccc(/C=C/C(=O)NO)cc1`, the result in the assay on M14 [1], in the assay on M14 [3] and in the assay on M14 [5] was inactive. Besides, the result in the assay on M14 [2] was Active. Moreover, the Activity entry with M14 [4] was “Dose-dependent effect”.
For the compound `CCC[C@H]1CNC(=O)C(=O)N1C[C@@H]1CCCN1C[C@@H](CC1CCCCC1)N1C[C@H](Cc2ccc(O)cc2)N(CCc2ccccc2)C(=O)C1=O`, the IC50 with M14 [6] is 8.8 µM; in the assay with A549 [7] it was 52 µM; in assay [9], greater than 100 µM. The “Ratio IC50” value in the assay with A549 [8] is recorded as 5; with CHO-K1, greater than 10.
For the compound `O=C1NC[C@H](Cc2ccccc2)N(C[C@@H]2CCCN2C[C@@H](CC2CCCCC2)N2C[C@H](Cc3ccc(O)cc3)N(CCc3ccccc3)C(=O)C2=O)C1=O`, the inhibition result in the assay with SK-MEL-28 [10], with M14 [6] and in the assay on B16-F10 was “Dose-dependent effect” in each case. Besides, the IC50 in the assay on SK-MEL-28 [10] (SK-MEL-28, 48 h) is 0.56 µM; in the assay on M14 [6], 3.6 µM; in the assay on A549 [7], greater than 100 µM; in assay [24], 2.7 µM; in [9], greater than 100 µM. The Activity result with M14 [11] is “Dose-dependent effect”; in the assay on M14 [12], 400%; in the assay with M14 [16], 550%; in the assay with M14 [23], “Dose-dependent effect”. In addition, the result with M14 [13], in the assay with M14 [1], in the assay on M14 [22], with M14 [3] and in the assay on M14 [5] was inactive. Besides, the inhibition result in [14], in assay [19] and in assay [21] was “inactive” throughout. Also, the outcome in the assay on M14 [15] and in the assay on M14 [17] was Active. For the same compound, the inhibition at 10 µM (in [18]; in the assay on SK-MEL-28 [20]) was 100% in each case.
In the case of `C[C@H](CCC(=O)O)C[C@H](C)C[C@H](C)C(=O)/C=C(\O)[C@H](C)C[C@H](C)C/C=C/[C@@H](C)[C@@H](O)[C@@H](C)[C@@H](O)C[C@@H]1CC[C@@](C)([C@H]2CC[C@@](C)([C@@H](C)O)O2)O1`, the outcome with M14 [25] was inactive. For the same compound, the Activity entry in the assay with M14 [26] is “Dose-dependent effect”.

The record behind these values is ChEMBL document CHEMBL3232843, “Novel pyrrolidine diketopiperazines selectively inhibit melanoma cells via induction of late-onset apoptosis” (J Med Chem, 2014).
